Assay results from ChEMBL document CHEMBL2086296, “Synthesis of novel quinoline-2-one based chalcones of potential anti-tumor activity” (Eur J Med Chem, 2012).

How the values were obtained:
HOP-62 [1] = assay: (§1) Cytotoxicity against human HOP62 cells after 24 hrs by SRB assay; type: functional; settings: HOP-62, 24 h
Procedure, shortened: (§2)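 NCI 60-line screen. Cells in RPMI 1640 with 5% FBS and 2 mM L-glutamine, seeded at 5,000–40,000 cells/well by doubling time, then incubated 24 h at 37 °C, 5% CO2 before dosing. Time-zero plates fixed with TCA at drug addition. DMSO stocks diluted in medium with gentamicin to five concentrations, […]. Protein read by SRB staining. GI50, TGI and LC50 derived relative to control and time-zero.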

NCI-H226 = assay: Cytotoxicity against human NCI-H226 cells after 24 hrs by SRB assay; type: functional; settings: NCI-H226, 24 h; procedure, shortened: as §2
NCI-H23 = assay: Cytotoxicity against human NCI-H23 cells after 24 hrs by SRB assay; type: functional; settings: NCI-H23, 24 h; procedure, shortened: as §2
A549 [2] = assay: (§3) Cytotoxicity against human A549 cells after 24 hrs by SRB assay; type: functional; settings: A549, 24 h; procedure, shortened: as §2
HCT-116 [3] = assay: (§4) Cytotoxicity against human HCT116 cells after 24 hrs by SRB assay; type: functional; settings: HCT-116, 24 h; procedure, shortened: as §2
SF-295 = assay: Cytotoxicity against human SF295 cells after 24 hrs by SRB assay; type: functional; settings: SF-295, 24 h; procedure, shortened: as §2
SNB-19 = assay: Cytotoxicity against human SNB19 cells after 24 hrs by SRB assay; type: functional; settings: SNB-19, 24 h
Procedure, shortened: (§5)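 NCI 60-cell screen. Cells are grown in RPMI 1640 with 5% FBS and 2 mM L-glutamine and seeded at 5,000–40,000 cells/well according to doubling time. They are preincubated 24 h at 37 °C in 5% CO2, and Tz plates are TCA-fixed at drug addition. Drug stock is in DMSO, diluted in medium with gentamicin, and tested at five concentrations (100, 10, 1.0, 0.1, […]). Protein is read by SRB staining. GI50, TGI and LC50 are derived relative to time-zero and control wells.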

SNB-75 = assay: Cytotoxicity against human SNB75 cells after 24 hrs by SRB assay; type: functional; settings: SNB-75, 24 h; procedure, shortened: as §5
UACC-257 = assay: Cytotoxicity against human UACC257 cells after 24 hrs by SRB assay; type: functional; settings: UACC-257, 24 h; procedure, shortened: as §5
SK-MEL-2 = assay: Cytotoxicity against human SK-MEL-2 cells after 24 hrs by SRB assay; type: functional; settings: SK-MEL-2, 24 h; procedure, shortened: as §2
M14 = assay: Cytotoxicity against human M14 cells after 24 hrs by SRB assay; type: functional; settings: M14, 24 h; procedure, shortened: as §2
SK-MEL-28 = assay: Cytotoxicity against human SK-MEL-28 cells after 24 hrs by SRB assay; type: functional; settings: SK-MEL-28, 24 h; procedure, shortened: as §2
NCI/ADR-RES = assay: Cytotoxicity against human NCI/ADR-RES cells after 24 hrs by SRB assay; type: functional; procedure, shortened: as §2
OVCAR-8 [4] = assay: (§6) Cytotoxicity against human OVCAR8 cells after 24 hrs by SRB assay; type: functional; settings: OVCAR-8, 24 h; procedure, shortened: as §2
OVCAR-5 = assay: Cytotoxicity against human OVCAR5 cells after 24 hrs by SRB assay; type: functional; settings: OVCAR-5, 24 h; procedure, shortened: as §2
SK-OV-3 = assay: Cytotoxicity against human SKOV3 cells after 24 hrs by SRB assay; type: functional; settings: SK-OV-3, 24 h; procedure, shortened: as §2
CAKI-1 = assay: Cytotoxicity against human CAKI-1 cells after 24 hrs by SRB assay; type: functional; settings: CAKI-1, 24 h; procedure, shortened: as §2
SN12C = assay: Cytotoxicity against human SN12C cells after 24 hrs by SRB assay; type: functional; procedure, shortened: as §2
BT-549 = assay: Cytotoxicity against human BT549 cells after 24 hrs by SRB assay; type: functional; settings: BT-549, 24 h; procedure, shortened: as §2
T47D = assay: Cytotoxicity against human T47D cells after 24 hrs by SRB assay; type: functional; procedure, shortened: as §5
[5] = (§7) Cytotoxicity against human Hs 578T cells after 24 hrs by SRB assay; type: functional; procedure, shortened: as §2
HOP-62 [6] = assay: as §1; type: cell-based; settings: hop-62, 24 h
Procedure, shortened: (§8)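 NCI 60-cell screen. Cells grown in RPMI 1640 with 5% FBS and 2 mM L-glutamine, seeded at 5,000–40,000 cells/well, preincubated 24 h at 37 °C in 5% CO2. Drug stock in DMSO, diluted in medium with gentamicin; five final concentrations, 100, 10, 1.0, 0.1 and […]. Time-zero plates were TCA-fixed. Protein read by SRB staining; GI50, TGI and LC50 taken relative to time-zero.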

NCI-H460 = assay: Cytotoxicity against human NCI-H460 cells after 24 hrs by SRB assay; type: cell-based; settings: nci-h460, 24 h; procedure, shortened: as §8
A549 [7] = assay: as §3; type: cell-based; settings: a549, 24 h; procedure, shortened: as §8
HCT-116 [8] = assay: as §4; type: cell-based; settings: hct-116, 24 h; procedure, shortened: as §8
KM12 = assay: Cytotoxicity against human KM12 cells after 24 hrs by SRB assay; type: cell-based; settings: km12, 24 h; procedure, shortened: as §8
SF-539 = assay: Cytotoxicity against human SF539 cells after 24 hrs by SRB assay; type: cell-based; settings: sf-539, 24 h; procedure, shortened: as §8
LOX IMVI = assay: Cytotoxicity against human LOXIMVI cells after 24 hrs by SRB assay; type: cell-based; procedure, shortened: as §8
SR = assay: Cytotoxicity against human SR cells after 24 hrs by SRB assay; type: functional; procedure, shortened: as §5
HL-60 = assay: Cytotoxicity against human HL60 cells after 24 hrs by SRB assay; type: functional; settings: HL-60, 24 h; procedure, shortened: as §2
MDA-MB-435 = assay: Cytotoxicity against human MDA-MB-435 cells after 24 hrs by SRB assay; type: cell-based; settings: mda-mb-435, 24 h; procedure, shortened: as §8
OVCAR-8 [9] = assay: as §6; type: cell-based; settings: ovcar-8, 24 h; procedure, shortened: as §8
TK-10 = assay: Cytotoxicity against human TK10 cells after 24 hrs by SRB assay; type: cell-based; settings: tk-10, 24 h
Procedure, shortened: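 NCI 60-cell-line screen: cells grown in RPMI 1640 with 5% FBS and 2 mM L-glutamine, seeded at 5,000–40,000 cells/well by doubling time, and preincubated 24 h at 37 °C in 5% CO2. Time-zero plates were TCA-fixed. DMSO stocks were diluted in medium with gentamicin to five concentrations (100, 10, 1.0, 0.1, […]). Protein was read by SRB, and GI50, TGI and LC50 were derived against time-zero.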

DU-145 = assay: Cytotoxicity against human DU145 cells after 24 hrs by SRB assay; type: cell-based; settings: du-145, 24 h; procedure, shortened: as §8
MCF7 = assay: Cytotoxicity against human MCF7 cells after 24 hrs by SRB assay; type: cell-based; settings: mcf7, 24 h; procedure, shortened: as §8
[10] = as §7; type: cell-based; procedure, shortened: as §8

## O=C(/C=C/c1cc2ccccc2[nH]c1=O)c1ccc(Cl)cc1
HOP-62 [1]
  GI50: 7.43 µM
  TGI: 44.2 µM
NCI-H226
  GI50: 11.6 µM
  TGI: 38.9 µM
NCI-H23
  GI50: 5.37 µM
  TGI: 93.3 µM
A549 [2]
  GI50: 7.24 µM
  TGI: > 100 µM
HCT-116 [3]
  GI50: 3.26 µM
  TGI: 14.8 µM
SF-295
  GI50: 4.57 µM
  TGI: 38.3 µM
SNB-19
  GI50: 5.11 µM
  TGI: > 100 µM
SNB-75
  GI50: 6.21 µM
  TGI: 48.8 µM
UACC-257
  GI50: 7.78 µM
  TGI: 46.9 µM
SK-MEL-2
  GI50: 8.55 µM
  TGI: 25.7 µM
M14
  GI50: 7.54 µM
  TGI: 39.7 µM
SK-MEL-28
  GI50: 17.7 µM
  TGI: 72.5 µM
NCI/ADR-RES
  GI50: 4 µM
  TGI: 23.6 µM
OVCAR-8 [4]
  GI50: 4.93 µM
  TGI: 21.2 µM
OVCAR-5
  GI50: 12.7 µM
  TGI: 97 µM
SK-OV-3
  TGI: > 100 µM
CAKI-1
  GI50: 1.6 µM
  TGI: 3.3 µM
SN12C
  GI50: 8.16 µM
  TGI: > 100 µM
BT-549
  GI50: 3.86 µM
  TGI: 17.1 µM
T47D
  GI50: 7.31 µM
  TGI: > 100 µM
[5]
  GI50: 11.1 µM
  TGI: > 100 µM
HOP-62 [6]
  LC50: > 100 µM
NCI-H460
  LC50: > 100 µM
A549 [7]
  LC50: > 100 µM
HCT-116 [8]
  LC50: 66.5 µM
KM12
  LC50: 98.9 µM
SF-539
  LC50: 74.2 µM
LOX IMVI
  LC50: > 100 µM
SR
  GI50: 1.71 µM
  TGI: 19.1 µM
HL-60
  GI50: 2.47 µM
  TGI: > 100 µM
MDA-MB-435
  LC50: > 100 µM
OVCAR-8 [9]
  LC50: 88.4 µM
TK-10
  LC50: 75.8 µM
DU-145
  LC50: > 100 µM
MCF7
  LC50: > 100 µM
[10]
  LC50: > 100 µM

## COc1ccc(C(=O)/C=C/c2cc3ccccc3[nH]c2=O)cc1
HOP-62 [1]
  GI50: 3.68 µM
  TGI: 11.6 µM
NCI-H226
  GI50: 5.57 µM
  TGI: > 100 µM
NCI-H23
  GI50: 2.9 µM
  TGI: 14.9 µM
A549 [2]
  GI50: 3.21 µM
  TGI: > 100 µM
HCT-116 [3]
  GI50: 2.31 µM
  TGI: 5.7 µM
SF-295
  GI50: 3.98 µM
  TGI: 18.6 µM
SNB-19
  GI50: 4.2 µM
  TGI: 19.1 µM
SNB-75
  GI50: 2.29 µM
  TGI: 10.1 µM
UACC-257
  GI50: 4.9 µM
  TGI: 18 µM
SK-MEL-2
  GI50: 3.91 µM
  TGI: 40.1 µM
M14
  GI50: 4.06 µM
  TGI: 22.5 µM
SK-MEL-28
  GI50: 7.59 µM
  TGI: 30.6 µM
NCI/ADR-RES
  GI50: 2.63 µM
  TGI: 8.44 µM
OVCAR-8 [4]
  GI50: 3.57 µM
  TGI: > 100 µM
OVCAR-5
  GI50: 3.6 µM
  TGI: 18.4 µM
SK-OV-3
  GI50: 4.44 µM
  TGI: > 100 µM
CAKI-1
  GI50: 1.78 µM
  TGI: 3.51 µM
SN12C
  GI50: 3.17 µM
  TGI: > 100 µM
BT-549
  GI50: 2.7 µM
  TGI: 7.9 µM
T47D
  GI50: 3.55 µM
  TGI: > 100 µM
[5]
  GI50: 3.3 µM
  TGI: > 100 µM
HOP-62 [6]
  LC50: 59 µM
NCI-H460
  LC50: 66.8 µM
A549 [7]
  LC50: > 100 µM
HCT-116 [8]
  LC50: 31.6 µM
KM12
  LC50: 26.9 µM
SF-539
  LC50: 45.5 µM
LOX IMVI
  LC50: 33.3 µM
SR
  GI50: 2.83 µM
  TGI: > 100 µM
HL-60
  GI50: 3.36 µM
  TGI: > 100 µM
MDA-MB-435
  LC50: 91.6 µM
OVCAR-8 [9]
  LC50: > 100 µM
TK-10
  LC50: > 100 µM
DU-145
  LC50: 35.8 µM
MCF7
  LC50: > 100 µM
[10]
  LC50: > 100 µM
